Test results: the EternaBench riboswitch data

Test system: MS2 coat protein
Experiment: apparent Kd, MS2 coat protein; higher = weaker binding; RNA-MaP array; FMN 200 µM where present
How it was run: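 On Illumina sequencing-chip clusters, designs were transcribed by stalled E. coli RNA polymerase and titrated with SNAP-549-labelled MS2 coat protein (0.7 or 1.5 nM, doubling to 3 µM), without and then with constant ligand, in 100 mM Tris-HCl pH 7.5, 80 mM KCl, 4 mM MgCl2, BSA, DTT, yeast tRNA and Tween-20. Apparent Kd is the median of filtered per-cluster curve fits to green signal normalised to red-channel RNA signal and control-cluster median Fmax.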

[1] = designed as: OFF switch for flavin mononucleotide, no ligand
[2] = ligand present: flavin mononucleotide, designed as: OFF switch for flavin mononucleotide
[3] = designed as: ON switch for flavin mononucleotide, no ligand
[4] = ligand present: flavin mononucleotide, designed as: ON switch for flavin mononucleotide

Sequence | apparent Kd [1] | apparent Kd [2] | apparent Kd [3] | apparent Kd [4]
UUAAAUCAUGUAGGAUAUGCAUGGCGAAGCUACGCAGAAGGACAUGAGGAUCACCCAUGUUAUAGCUACCCGUUACGGUGGCAA | 89.1 nM | 239 nM | – | –
GCUGUGGCAUGAGGAUAUGGUCAGCUUUGCUGACCAGAAGGCAUGUCAAUAGACAUGAGGAUCACCCAUGUAGUUAACACAGCA | – | – | 572 nM | 40.7 nM
CUUUUGUGAGGAUAUUAGUAGUAAAAAAAUAAAAUUACUACUGAGAAGGCACAUGAGGAUCACCCAUGUUCCUU | 14.8 nM | 39 nM | – | –
CUCUUGUCAGGAUAUCUUACAUAACAAUCGUAGUUACCAUUGGAGAAGGGACAUGAGGAUCACCCAUGUUAGCC | 23.8 nM | 46.5 nM | – | –
AUCCCGAUAGUAGGAUAUUUCUGCAGUUGUGGUUAGAUCGCCCUACAUGAGGAUCACCCAUGUAGAGAGAAGGACUGUGGUUAU | 5.7 nM | 8.54 nM | – | –
GGAGCACACAUUAACAUGAGGAUCACCCAUGUCAAAAGACAUGAGGAUAUGGAUCCGAAAAGGAUCCAGAAGGCAUAGUGCUCC | – | – | 301 nM | 15.7 nM
CAUCUCCCUUUUACAUGAGGAUCACCCAUGUUUUCAUAUUGAGAGGAUAUCGUAUUUGGAAACAUCGAGAAGGCUCAUUUGUAU | – | – | 536 nM | 175 nM
GCGCGGAACCUAGGAUAUCCGGCAUGGACAGGUGGUAAGUCUCCCACAUGAGGAUCACCCAUGUAGGAGAAGGAGGAUCACGGG | 6.51 nM | 6.7 nM | – | –
GCUUUAUUGGUCAGGAUAUACAUUUGUUACUCUUUGUAGAAGGGACAUGAGGAUCACCCAUGUACUUUACAUUC | 16 nM | 17.4 nM | – | –
UCGCGGGUGCAGAAGGGAUAGGCCUAUUGUCGUGGUGUCUAAACUUAACAUGAGGAUCACCCAUGUCAGGAUAUGCCCACGCGA | 11.6 nM | 13.5 nM | – | –
GUCAGCUCGUGAGGAUAUACAACACUGCUUCGGCAGUGUAUUAAGAUGACAUGAGGAUCACCCAUGUAGAAGGCACGAGCUGAU | 5.78 nM | 21 nM | – | –
GCAGACGUAGUGAGGAUAUGCUCUACCUCGGUAGAGCAGAAGGCACAUGAGGAUCACCCAUGUGAUUUUUCUGC | 40 nM | 573 nM | – | –
AUGUUGUCAGGAUAUCUUACAUAACAAUCGUUGUUACCAUUGGAGAAGGGACAUGAGGAUCACCCAUGUUAGCC | 20.8 nM | 23 nM | – | –
CUUUUGUGAGGAUAUUAGUAGUAAAUGAAUAAAAUUACUACUGAGAAGGCACAUGAGGAUCACCCAUGUUCCUC | 44.1 nM | 493 nM | – | –
AGCGUGUGAGGAUAUGCGGACUCCGGUAAAUCUGGAGUCCAGUAGAAGGCACAUGAGGAUCACCCAUGUGAGAU | 35.8 nM | 124 nM | – | –
GGAUAGGACAGAGGAUAUACGUGCUAGAGAUACUAGCAAAAUUUCCUCACAUGAGGAUCACCCAUGUAGAAGGCUGUCAUAUCG | 14.8 nM | 306 nM | – | –
CACGGCUUAGGAUAUACAUGAGGAUCACCCAUGUGGGAAAGCCAAGGCGUGGUAAAGUGUAGAAGGAAGAAGGA | 13.4 nM | 14.9 nM | – | –
GGAGGACGAAACAUGAGGAUCACCCAUGUGUUAUAAUUAAUAUAGGAUAUGUUUAUACUUUUUGGGCAGAAGGAUGAUAAUGCU | – | – | 21.9 nM | 16.9 nM
GUUGGCUGAGGAUAUGCUUGCGUGCUUUUGUGUCGCGGGUGACAUGAGGAUCACCCAUGUAGAAGGUGGUCGGC | 818 nM | 673 nM | – | –

Sequence | apparent Kd [1] | apparent Kd [2] | apparent Kd [3] | apparent Kd [4]
GGCUGUUUAGGAUAUACAUGAGGAUCACCCAUGUCGUUUAAUACAGACGGAUCCAACUGUAGAAGGAGAUGCCG | 102 nM | 79.7 nM | – | –
UCACAGGUUUAAGGCGUUCCCAGACAUGAGGAUCACCCAUGUAGAAGGACCGUAAGAAAUUUUCGGUAGGAUAUACAUUCAGGG | 28 nM | 31.9 nM | – | –
AAAAUCUAUUGAGGAUAUUCAUACACUACAUACGAAGAAGGCAAACAAUCAUGAGGACAUGAGGAUCACCCAUGUUGUGACCAU | – | – | 24 nM | 15.5 nM
CUUUAGUGAGGAUAUCAGUAGUAAUACAAUAGUAUUACUGCUGAGAAGGCACAUGAGGAUCACCCAUGUUCCUC | 38.1 nM | 169 nM | – | –
AUAGAAGACUAGAAGGAUUUAGUUGUAUAUUGUCGAGGUAUAUAAUUAGGUAGGAUAUGGGACAUGAGGAUCACCCAUGUUUUG | – | – | 28.2 nM | 15.4 nM
AAUAAACGCACAGGAUAUAGCAUCGACGUUGAGAACUUAAAGACGUCGAUGCUAGAAGGGUGAAAACAUGAGGAUCACCCAUGU | – | – | 87.6 nM | 18.7 nM
GCGUCAGAAUUAAUUGUGACAGACAGAAGGCAAUAGUUCAUGUCAGACAUGAGGAUCACCCAUGUUGAGGAUAUGUAUUGACAC | 5.62 nM | 5.65 nM | – | –
UUGUUCUGAGGAUAUACAUGAGGAUCACCCAUGUGUUUCUGCUUGGUGUCUUGCGUAUGUAGAAGGCUGUUCUC | 36.5 nM | 36.3 nM | – | –
UUUUUAAAUAUAGGAUAUGGAAACAUGAGGAUCACCCAUGUAUGAUAAGAUAAAUUAUGAUAUAGCCAGAAGGAUACAAUUUUU | – | – | 31.9 nM | 38.6 nM
GUCUUCCUAGGAUAUACAUGAGGAUCACCCAUGUACAGUUUCGUCUAAGGAUACUCGCGUAGAAGGAGGUGGAU | 21.9 nM | 42.7 nM | – | –
UUGAUUAUACAAGGAUAUCUAUUGUAAUUGAGACUUACAUGAGGAUCACCCAUGUUAAUAUUUUUAGAGAAGGUGUAUUUUCAG | – | – | 32.3 nM | 22.9 nM
AAGUAGAUCCGAGGAUAUACAAUCCGGAAACGGUACAUGAGGAUCACCCAUGUAGAAGGCGGAUCUACAGGUACUAAAGUACCC | 5.61 nM | 8.06 nM | – | –
AAAAGUAGAGGAUAUACAUGAGGAUCACCCAUGUAGAAAGGAAGUGUAUAUAUGGCAUGUAGAAGGCUACAUGA | 32.1 nM | 34.4 nM | – | –
CUCUUGUGAGGAUAUCGAAGAAAAGAAAAGAAAGAAAAGAACGAGAAGGCACAUGAGGAUCACCCAUGUAAGAA | 57.2 nM | 171 nM | – | –
UUUUAACAUGAGGAUCACCCAUGUGAGGAUAUCGAAAUUUAUAUUAAUAUUAUUUUUACGAGAAGGCACAUUUU | 90.3 nM | 95.4 nM | – | –
ACAUACAUUCGAGGAUAUCGGUGAACAAAUUAACGAGAAGGCGAUAAAAUUUUUAAUCUUAUGAACAUGAGGAUCACCCAUGUA | – | – | 21.3 nM | 18.5 nM
AUACGAAAGAUAGGAUAUACUGAGGUUGAAUGGGUAGAAGGAUCGAUAGUGGAGAAGACAUGAGGAUCACCCAUGUUGUGGAUU | – | – | 681 nM | 217 nM
AUCAGCUCGUCAGGAUAUACGUCACUGUGUCAGCAGUGUGGUAAGAUCACAUGAGGAUCACCCAUGUAGAAGGGACGAGCUGAU | 12.9 nM | 235 nM | – | –
AUCAGCUCGUCAGGAUAUACGUCACUGCGUCAGCAGUGUGGUAAGAUCACAUGAGGAUCACCCAUGUAGAAGGUACGAGCUGAU | 8.6 nM | 13.8 nM | – | –

Sequence | apparent Kd [1] | apparent Kd [2] | apparent Kd [3] | apparent Kd [4]
CCCACGAAAGUCGAACGAUGAUGGAGAAGGAGUAUAACAUGACAUGAGGAUCACCCAUGUGCCAACUAGGAUAUCCAUCAUGGG | 9.72 nM | 8.55 nM | – | –
AGUAACAGAGGAUAUACUAUUUUAUGUGUUUAUUGUUUUAAACAUGAGGAUCACCCAUGUAGAAGGCUGAAUAA | 29.4 nM | 40.5 nM | – | –
GACAUCGCAGGAUAUUAGGGUUUGUACAUGAGGAUCACCCAUGUUAAUUGGGUUAAUGUCUAAGAAGGGCGGUGUC | 147 nM | 240 nM | – | –
GAUUCGGGAGGAUAUACAUGAGGAUCACCCAUGUGUUUUUUAUGUGUUAUGUUAUCAUGUAGAAGGUUUGGGUC | 151 nM | 195 nM | – | –
AGUUAAUAUCGAGGAUAUCCUCAUAAACAUGAGGAUCACCCAUGUAGAAUGGGAGAAGGCGAUAUUAACAGCAUGUUACAUGCA | – | – | 210 nM | 114 nM
AAAUUUAACGAAGGAUAUGGAUACAUGAGGAUCACCCAUGUUUAUUUUGUGAUCUUGUAUAAGUACCAGAAGGUCGUAUACAUA | 165 nM | 459 nM | – | –
AUGGUUGUCGUAGGAUAUGUAGGAUAUUCCUACAUGAGGAUCACCCAUGUUCGCAUGGAAGAAGGACGGAAGGACGAUGACCAG | – | – | 452 nM | 163 nM
GAGCCAUCGUGAGAUGGCUAACAUACAUGAGGAUCACCCAUGUAGGAUAUCGAUUGCUUUGCAGUCGAGAAGGACAUGUUUAAU | 26.3 nM | 43.1 nM | – | –
AUCCUGCGAGGAUAUACAUAGUUUUGUUUGUUUUGUCUCAAACAUGAGGAUCACCCAUGUAGAAGGUGCGUCAC | 155 nM | 130 nM | – | –
GUGUAGAUAGGAUAUGCUUUGAGCUUAUGAGAGUAUGCUCGACAUGAGGAUCACCCAUGUAGAAGGGUUUACAC | – | 52.5 nM | – | –
UUUUGGUCAGGAUAUUGUUAGUUUAGUUGUUUGUAUUAGUUCGAGAAGGGACAUGAGGAUCACCCAUGUGAUUU | 99.2 nM | 102 nM | – | –
GCUGACGAUGUAGGAUAUCAGUAUAAUAAAUACUGAGAAGGACAUGAGGAUCACCCAUGUAAAAUCCCGUCAGCGAGGAAACUC | 17.1 nM | 23.8 nM | – | –
GUAAACCGGUGAGGAUAUUUAUAAUAGAGCUUUAUGAUAUACAUGAGGAUCACCCAUGUUACUUUAAAGAAGGCAUCGGAAAUG | 21.4 nM | 17.2 nM | – | –
AGUACUCAAAGAGUACCCAUACGGACAUGAGGAUCACCCAUGUAGGAUAUGCUACUCAAAGAGUAGUAGAAGGACAUGUUCCUC | 12.4 nM | 43.6 nM | – | –
CAGGCGGAGUCAGGAUAUGCACGGUGGACCUAUGACAUGAGGAUCACCCAUGUUACUACGCCUCAGCAGAAGGGACAACCUCCU | – | – | 88.8 nM | 7.87 nM
AUAUAGGCCCAGAAGGUGCCAGCGAGAGCUGCACAUGAGGAUCACCCAUGUUGUCGGUGACGACGCAAGGAUAUGGGCCUAUAU | – | – | 24.8 nM | 7.13 nM
GUAUUAAAGAUCCAUUUAUACAACAUGAGGAUCACCCAUGUGCAGGAUAUCGUGUGUUUUAUAUUCGAGAAGGGCAAAUUCAUU | 50.7 nM | 105 nM | – | –
AAAAAACAUGAGGAUCACCCAUGUAAAAAAAUCACAGGAUAUAAGGUCGCGAAAGCGACCUUAGAAGGGUGAUCAA | – | – | 443 nM | 105 nM
